pKi: −log10 of the molar value.
What was measured:
L1210 [1] = assay: Compound was tested for its ability to inhibit L1210 cell growth after 72 hr at 1000 uM concentration; assay type: functional; settings: Mus musculus, L1210, 72 h
How it was run: (§1)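 L1210 cells are grown as stationary suspension cultures in Fishers medium with 10% heat-inactivated horse serum. Drug exposure is continuous for 72 h. Cell number is counted with a Coulter counter. Percent inhibition is calculated against untreated control cultures.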

L1210 [2] = assay: Compound was tested for its ability to inhibit L1210 cell growth after 72 hr at 100 uM concentration; assay type: functional; settings: Mus musculus, L1210, 72 h; how it was run: as §1
[3] = molecular target: T1, Uridine-cytidine kinase 1 (Mus musculus) (UniProt P52623); assay: Inhibition of uridine kinase from L1210 cells was evaluated by measuring the retention of phosphorylated product on DE81 filter papers at 100 uM; assay type: functional, cell-based
T1 sequence (whole entry): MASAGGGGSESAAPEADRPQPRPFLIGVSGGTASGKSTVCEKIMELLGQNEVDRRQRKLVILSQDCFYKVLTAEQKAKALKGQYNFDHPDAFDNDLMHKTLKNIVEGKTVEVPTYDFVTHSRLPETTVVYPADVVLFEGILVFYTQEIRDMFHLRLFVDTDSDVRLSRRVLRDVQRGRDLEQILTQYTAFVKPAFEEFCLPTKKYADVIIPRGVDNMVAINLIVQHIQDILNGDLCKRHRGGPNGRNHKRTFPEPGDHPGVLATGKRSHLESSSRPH

[4] = molecular target: T1, Uridine-cytidine kinase 1 (Mus musculus); assay: Inhibition of uridine kinase from L1210 cells was evaluated by measuring the retention of phosphorylated product on DE81 filter papers at 1000 uM; assay type: functional, cell-based
L1210 [5] = assay: Compound was tested for its ability to inhibit L1210 cell growth after 72 hr at 500 uM concentration; assay type: functional; settings: Mus musculus, L1210, 72 h; how it was run: as §1
L1210 [6] = assay: Compound was tested for its ability to inhibit L1210 cell growth after 72 hr at 0.03 uM concentration; assay type: functional; settings: Mus musculus, L1210, 72 h; how it was run: as §1
[7] = molecular target: T2, Uridine-cytidine kinase 1 (Mus musculus, UniProt P52623); assay: Binding affinity to uridine kinase from L1210. was determined from the dixon plot
T2 sequence (P52623 whole entry): T1 sequence (whole entry)
How it was run: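 Uridine kinase from L1210 cells. Uridine is used at 10, 40 and 200 μM, with inhibitor at 1, 0.5, 0.2 and 0.1 mM. Ki is taken from Dixon plots.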

SMILES | inhibition at 1000 µM (L1210 [1]) [%] | inhibition at 100 µM (L1210 [2]) [%] | inhibition [3] [%] | inhibition [4] [%] | inhibition at 500 µM (L1210 [5]) [%] | inhibition at 0.03 µM (L1210 [6]) [%] | pKi [7]
O=c1ccn([C@@H]2C=C(CO)[C@@H](O)[C@H]2O)c(=O)[nH]1 | 36 | 2 | 35 | 78 | 12 |  | 
Nc1ccn([C@@H]2C=C(CO)[C@@H](O)[C@H]2O)c(=O)n1 | 99 | 99 | 57 | 89 | 96 | 58 | 4.22
